Results as given in ChEMBL document CHEMBL2086236, “Discovery of pyrrolo[3,2-c]quinoline-4-one derivatives as novel hedgehog signaling inhibitors” (Bioorg Med Chem, 2012).

Experiments:
[1] = Clearance in mouse hepatic microsomes by LC-MS/MS analysis; type: ADME, Microsome; conditions: liver microsomes, read-out: CLH
In short: (§1)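 Liver microsomes (0.2 mg protein/mL) were incubated with 1 µmol/L test compound in 50 mmol/L potassium phosphate, pH 7.4. The reaction was started with an NADPH-generating system (MgCl₂, glucose-6-phosphate, β-NADP+, G6P dehydrogenase) added at 20% of the reaction volume. Clearance was reported in µL/min/mg.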

[2] = Clearance in human hepatic microsomes by LC-MS/MS analysis; type: ADME, Microsome; conditions: liver microsomes, read-out: CLH; in short: as §1
Sonic hedgehog protein = Sonic hedgehog protein (Mus musculus, UniProt Q62226); experiment: Inhibition of recombinant mouse Shh expressed in […] assessed as inhibition of Gli1 expression after 48 hrs by luciferase reporter gene assay; type: cell-based, NIH/3T3
In short: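 NIH3T3 cells stably carrying a Gli-luciferase reporter (kept in DMEM/10% FBS, 500 µg/mL G418) were seeded on collagen-coated plates overnight. Compounds (final 0.03–1000 nM, n = 4 wells) were added with recombinant mouse Shh-N at final 1 µg/mL in 5.8% FBS, then incubated 48 h. Controls were 0.1% DMSO ± Shh-N (n = 10). Read-out was luciferase luminescence; IC50 is the mean of four measurements.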

[3] = biological target: Voltage-gated inwardly rectifying potassium channel KCNH2 (Homo sapiens, UniProt Q12809); experiment: inhibition of human ERG
Mus musculus [4] = experiment: Toxicity against Ptch+/- p53-/- double-mutant mouse medulloblastoma allograft model assessed as body weight loss at 6.25 mg/kg, po bid for 2 weeks; type: organism-based; set-up: dose 6.25 mg/kg, route oral; conditions: in vivo, 336 h
In short: (§2)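 Nude mice carrying subcutaneous Ptch+/- p53-/- medulloblastoma allografts (passaged in vivo) were dosed orally twice daily for 2 weeks, suspended in 0.5% methylcellulose, vs vehicle, once tumors reached an average of 150–250 mm³. Tumors were measured by caliper, with V = (a × b²)/2. T/C% = mean treated (Vend−Vstart)/control (Vend−Vstart) × 100. Body weight was followed. Points are mean SD of duplicates; 1-tailed Dunnett's test vs controls.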

Mus musculus [5] = experiment: In vivo inhibition of Shh signalling in mouse xenografted with PAN-04 cells assessed as Gli1 expression at 25 mg/kg, po bid measured after 24 hrs post first dose relative to control; values are per cent of control; conditions: PAN-04, po
[6] = Antitumor activity against Ptch+/- p53-/- double-mutant mouse medulloblastoma allograft model assessed as tumor growth rate at 6.25 mg/kg, po bid for 2 weeks measured up to 21 days relative to control; type: functional, Medulloblastoma cell; in short: as §2
[7] = Binding affinity to human Smo expressed in 293T cells after 1 hr by fluorescence analysis; type: cell-based
In short: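 293T cells were transiently transfected overnight with HA-tagged human Smo, then plated at 6×10⁴ cells/well. Compounds (final 0.03–1000 nM) were incubated 1 h with 2 nM BODIPY-cyclopamine, n = 3 wells per concentration. Media or excess unlabelled cyclopamine set the 0%/100% inhibition controls (n = 5). Cell fluorescence was read by flow cytometry after Versene detachment.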

Chain of Sonic hedgehog protein (Q62226 25-198 limits assumed): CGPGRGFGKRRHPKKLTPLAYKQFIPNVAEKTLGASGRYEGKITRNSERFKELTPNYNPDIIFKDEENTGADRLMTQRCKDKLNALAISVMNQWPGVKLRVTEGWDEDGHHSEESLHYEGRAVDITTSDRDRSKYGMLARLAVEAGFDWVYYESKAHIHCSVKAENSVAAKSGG
Chain of Voltage-gated inwardly rectifying potassium channel KCNH2 (Q12809 whole entry): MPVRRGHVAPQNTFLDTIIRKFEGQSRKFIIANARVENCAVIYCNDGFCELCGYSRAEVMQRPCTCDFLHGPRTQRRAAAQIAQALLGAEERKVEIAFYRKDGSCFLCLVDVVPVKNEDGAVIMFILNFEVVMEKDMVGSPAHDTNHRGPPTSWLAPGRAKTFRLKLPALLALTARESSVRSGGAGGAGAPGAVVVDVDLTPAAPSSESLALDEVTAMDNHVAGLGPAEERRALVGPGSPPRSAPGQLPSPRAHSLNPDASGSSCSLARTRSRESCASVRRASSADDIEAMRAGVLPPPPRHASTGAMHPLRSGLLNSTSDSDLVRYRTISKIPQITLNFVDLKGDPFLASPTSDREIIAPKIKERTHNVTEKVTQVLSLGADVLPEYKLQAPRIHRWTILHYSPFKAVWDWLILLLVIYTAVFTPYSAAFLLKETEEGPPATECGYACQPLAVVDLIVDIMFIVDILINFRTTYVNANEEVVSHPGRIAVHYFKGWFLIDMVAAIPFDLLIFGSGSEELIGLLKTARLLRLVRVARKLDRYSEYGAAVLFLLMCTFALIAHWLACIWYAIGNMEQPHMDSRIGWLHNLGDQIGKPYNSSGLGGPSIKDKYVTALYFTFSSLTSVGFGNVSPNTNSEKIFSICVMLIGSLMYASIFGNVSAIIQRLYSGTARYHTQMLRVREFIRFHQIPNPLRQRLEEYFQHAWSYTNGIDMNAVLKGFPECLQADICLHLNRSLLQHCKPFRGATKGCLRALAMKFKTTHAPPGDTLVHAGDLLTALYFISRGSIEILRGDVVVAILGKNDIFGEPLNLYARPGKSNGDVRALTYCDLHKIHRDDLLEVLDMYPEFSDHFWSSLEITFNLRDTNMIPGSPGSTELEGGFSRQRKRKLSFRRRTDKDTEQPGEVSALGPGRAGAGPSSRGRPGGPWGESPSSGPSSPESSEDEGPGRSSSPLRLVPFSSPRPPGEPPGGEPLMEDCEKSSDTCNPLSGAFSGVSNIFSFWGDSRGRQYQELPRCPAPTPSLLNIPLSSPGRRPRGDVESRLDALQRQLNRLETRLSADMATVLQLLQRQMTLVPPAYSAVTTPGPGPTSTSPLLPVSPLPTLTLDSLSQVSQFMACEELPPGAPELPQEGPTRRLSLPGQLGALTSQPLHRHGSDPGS

Structure (SMILES)	microsomal CLint [1] [µL/min/mg]	microsomal CLint [2] [µL/min/mg]	IC50 (Sonic hedgehog protein) [nM]	inhibition (INH) [3]	Activity (Mus musculus [4])	level, % of control at 25 mg/kg (Mus musculus [5]) [%]	Activity [6] [%]	IC50 [7] [nM]
CCC(=O)Cn1c(=O)c2c(OC)c(C(=O)NC3CCN(CCO)CC3)n(C)c2c2ccccc21	< 1	3	> 100	–	–	–	–	–
COc1c(C(=O)NCCN2CCCC2)sc2c1c(=O)n(CC(=O)c1ccccc1)c1ccccc21	–	–	5.1	–	–	–	–	–
COc1c(C(=O)NCCN2CCCC2)oc2c1c(=O)n(CC(=O)c1ccccc1)c1ccccc21	–	–	> 1000	–	–	–	–	–
COc1c(C(=O)NCCN2CCCC2)n(C)c2c1c(=O)n(CC(=O)c1ccccc1)c1ccccc21	95	14	2.9	–	–	–	–	–
CCOc1c(C(=O)NCCN2CCCC2)n(C)c2c1c(=O)n(CC(=O)c1ccccc1)c1ccccc21	155	26	7	–	–	–	–	–
COc1c(C(=O)NCCN2CCCCC2)n(C)c2c1c(=O)n(CC(=O)c1ccccc1)c1ccccc21	192	30	9.6	–	–	–	–	–
COc1c(C(=O)NCCN2CCOCC2)n(C)c2c1c(=O)n(CC(=O)c1ccccc1)c1ccccc21	237	73	22	–	–	–	–	–
COc1c(C(=O)NC2CCNCC2)n(C)c2c1c(=O)n(CC(=O)c1ccccc1)c1ccccc21	10	2	21	–	–	–	–	–
COc1c(C(=O)NC2CCN(CCO)CC2)n(C)c2c1c(=O)n(CC(=O)c1ccccc1)c1ccccc21	9	6	6.6	Active	–	–	–	–
COc1c(C(=O)NC2CCN(C(=O)CO)CC2)n(C)c2c1c(=O)n(CC(=O)c1ccccc1)c1ccccc21	11	< 1	4.6	Not Active	Non-toxic	5	3	41
COc1c(C(=O)NC2CCN(CCO)CC2)n(C)c2c1c(=O)n(CCc1ccccc1)c1ccccc21	48	72	150	–	–	–	–	–
